Measured values from ChEMBL document CHEMBL3588789, “Synthesis and Pharmacokinetic Evaluation of Siderophore Biosynthesis Inhibitors for Mycobacterium tuberculosis” (J Med Chem, 2015).

Test system: not listed separately
Test: Inhibition of Mycobacterium tuberculosis MbtA expressed in Escherichia coli using [32P]PPi, ATP and salicylic acid incubated for 20 mins by liquid scintillation counting method
Conditions: read-out: Ki(app)

| SMILES | Ki [nM] |
| --- | --- |
| CCN(CC)CC.Nc1ncnc2c1ncn2[C@@H]1O[C@H](CNS(=O)(=O)NC(=O)c2ccccc2O)[C@@H](O)[C@H]1F | 1.7 |
| CCN(CC)CC.Nc1ccc(C(=O)NS(=O)(=O)NC[C@H]2O[C@@H](n3cnc4c(N)ncnc43)[C@H](O)[C@@H]2O)c(O)c1 | 8.9 |

Test system: Mycobacterium tuberculosis
Test: Antimicrobial activity against Mycobacterium tuberculosis H37Rv grown in GAS medium without ferric ammonium citrate at pH 6.6 incubated for 10 to 14 days by broth microdilution method
Assay type: functional
Conditions: not given

| SMILES | MIC [µM] |
| --- | --- |
| CCN(CC)CC.Nc1ncnc2c1ncn2[C@@H]1O[C@H](CNS(=O)(=O)NC(=O)c2ccccc2O)[C@@H](O)[C@H]1F | 0.19 |
| CCN(CC)CC.Nc1ccc(C(=O)NS(=O)(=O)NC[C@H]2O[C@@H](n3cnc4c(N)ncnc43)[C@H](O)[C@@H]2O)c(O)c1 | 3.12 |

Test system: not listed separately
Test: Ratio of MIC for antimicrobial activity against Mycobacterium tuberculosis H37Rv to KI)app) for inhibition of Mycobacterium tuberculosis MbtA expressed in Escherichia coli
Conditions: not given

| SMILES | Ratio |
| --- | --- |
| CCN(CC)CC.Nc1ncnc2c1ncn2[C@@H]1O[C@H](CNS(=O)(=O)NC(=O)c2ccccc2O)[C@@H](O)[C@H]1F | 112 |
| CCN(CC)CC.Nc1ccc(C(=O)NS(=O)(=O)NC[C@H]2O[C@@H](n3cnc4c(N)ncnc43)[C@H](O)[C@@H]2O)c(O)c1 | 351 |

Test system: HepG2
Test: Cytotoxicity against human HepG2 cells assessed as reduction in cell viability incubated for 48 hrs by MTT assay
Assay type: cell-based
Conditions: hepg2, 48 h
Summary of the method: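 HepG2 cells (2.5–5.0 × 10^4 per well) in EMEM with 10% FBS, in triplicate. Final compound concentrations 1–200 μM diluted from 20 mM DMSO stocks. Controls were 1% DMSO and 1% Triton X-100. Incubated 48 h at 37 °C under 5% CO2.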

| SMILES | CC50 [µM] |
| --- | --- |
| CCN(CC)CC.Nc1ncnc2c1ncn2[C@@H]1O[C@H](CNS(=O)(=O)NC(=O)c2ccccc2O)[C@@H](O)[C@H]1F | > 200 |
| CCN(CC)CC.Nc1ccc(C(=O)NS(=O)(=O)NC[C@H]2O[C@@H](n3cnc4c(N)ncnc43)[C@H](O)[C@@H]2O)c(O)c1 | > 200 |

Test system: not listed separately
Test: AUC (0 to infinity) in Sprague-Dawley rat at 2.5 mg/kg, iv by LC-MS/MS method
Assay type: ADME, organism-based
Set-up: dose 2.5 mg/kg, route intravenous, time infinity
Conditions: in vivo
Summary of the method: (§1)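 Female Sprague-Dawley rats (250–274 g) with dual jugular/femoral vein catheters, 3 per compound, given a single 2.5 mg/kg bolus into the jugular catheter over 5 s, 3 days after oral dosing. Vehicle was 0.05% sodium carboxymethylcellulose or 25% hydroxypropyl-β-cyclodextrin in water. Femoral blood sampled at 0–480 min into K2EDTA. Plasma analysed by LC–MS/MS with an internal standard. Non-compartmental analysis.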

| SMILES | AUC(0-inf) [ng·h/mL] |
| --- | --- |
| CCN(CC)CC.Nc1ncnc2c1ncn2[C@@H]1O[C@H](CNS(=O)(=O)NC(=O)c2ccccc2O)[C@@H](O)[C@H]1F | 17400 |
| CCN(CC)CC.Nc1ccc(C(=O)NS(=O)(=O)NC[C@H]2O[C@@H](n3cnc4c(N)ncnc43)[C@H](O)[C@@H]2O)c(O)c1 | 1050 |

Test system: not listed separately
Test: Clearance in Sprague-Dawley rat at 2.5 mg/kg, iv by LC-MS/MS method
Assay type: ADME, organism-based
Conditions: in vivo
Summary of the method: as §1

| SMILES | clearance [mL/min/kg] |
| --- | --- |
| CCN(CC)CC.Nc1ncnc2c1ncn2[C@@H]1O[C@H](CNS(=O)(=O)NC(=O)c2ccccc2O)[C@@H](O)[C@H]1F | 2.5 |
| CCN(CC)CC.Nc1ccc(C(=O)NS(=O)(=O)NC[C@H]2O[C@@H](n3cnc4c(N)ncnc43)[C@H](O)[C@@H]2O)c(O)c1 | 46.3 |

Test system: not listed separately
Test: Terminal half life in Sprague-Dawley rat at 2.5 mg/kg, iv by LC-MS/MS method
Assay type: ADME, organism-based
Conditions: in vivo, read-out: beta t1/2

| SMILES | half-life [min] |
| --- | --- |
| CCN(CC)CC.Nc1ncnc2c1ncn2[C@@H]1O[C@H](CNS(=O)(=O)NC(=O)c2ccccc2O)[C@@H](O)[C@H]1F | 32.5 |
| CCN(CC)CC.Nc1ccc(C(=O)NS(=O)(=O)NC[C@H]2O[C@@H](n3cnc4c(N)ncnc43)[C@H](O)[C@@H]2O)c(O)c1 | 10.6 |

Test system: not listed separately
Test: Cmax in Sprague-Dawley rat at 25 mg/kg, po by LC-MS/MS method
Assay type: ADME, organism-based
Set-up: dose 25 mg/kg, route oral
Conditions: Sprague-Dawley, in vivo
Summary of the method: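 Female Sprague-Dawley rats (250–274 g), catheterised, 3 per compound, dosed by oral gavage at 25 mg/kg from a 10 mg/mL solution. Femoral-vein blood taken at 0, 15, 30, 45, 60, 120, 240 and 480 min into K2EDTA. Plasma protein-precipitated with an internal standard and quantified by LC–MS/MS against standards in rat plasma. Parameters by non-compartmental analysis.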

| SMILES | Cmax [ng/mL] |
| --- | --- |
| CCN(CC)CC.Nc1ncnc2c1ncn2[C@@H]1O[C@H](CNS(=O)(=O)NC(=O)c2ccccc2O)[C@@H](O)[C@H]1F | 460 |
| CCN(CC)CC.Nc1ccc(C(=O)NS(=O)(=O)NC[C@H]2O[C@@H](n3cnc4c(N)ncnc43)[C@H](O)[C@@H]2O)c(O)c1 | 90 |

Test system: not listed separately
Test: AUC (0 to infinity) in Sprague-Dawley rat at 25 mg/kg, po by LC-MS/MS method
Assay type: ADME, organism-based
Set-up: dose 25 mg/kg, time infinity, route oral
Conditions: Sprague-Dawley, in vivo

| SMILES | AUC(0-inf) [ng·h/mL] |
| --- | --- |
| CCN(CC)CC.Nc1ncnc2c1ncn2[C@@H]1O[C@H](CNS(=O)(=O)NC(=O)c2ccccc2O)[C@@H](O)[C@H]1F | 3130 |
| CCN(CC)CC.Nc1ccc(C(=O)NS(=O)(=O)NC[C@H]2O[C@@H](n3cnc4c(N)ncnc43)[C@H](O)[C@@H]2O)c(O)c1 | 280 |

Test system: Rattus norvegicus
Test: Oral bioavailability in Sprague-Dawley rat at 25 mg/kg by LC-MS/MS method
Assay type: ADME, organism-based
Conditions: in vivo
Summary of the method: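 Crossover in the same 3 female Sprague-Dawley rats: 25 mg/kg by oral gavage, then after a 3-day washout 2.5 mg/kg iv bolus. Serial femoral plasma quantified by LC–MS/MS. AUCs by non-compartmental analysis. Absolute bioavailability calculated individually for each rat from its oral and iv data.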

| SMILES | F [%] |
| --- | --- |
| CCN(CC)CC.Nc1ncnc2c1ncn2[C@@H]1O[C@H](CNS(=O)(=O)NC(=O)c2ccccc2O)[C@@H](O)[C@H]1F | 1.8 |
| CCN(CC)CC.Nc1ccc(C(=O)NS(=O)(=O)NC[C@H]2O[C@@H](n3cnc4c(N)ncnc43)[C@H](O)[C@@H]2O)c(O)c1 | 3.7 |

Test system: Caco-2
Test: Apparent permeability from apical to basolateral side in human Caco2 cells after 30 to 120 mins by HPLC method
Assay type: ADME, cell-based
Conditions: not given
Summary of the method: (§2)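 Caco-2 cells (passage 50–70) grown 21 days on Transwell inserts, used only where TEER >300. Apical buffer pH 6.0, basolateral pH 7.4, 60 min preincubation. Compound dosed from a 20 mM DMSO stock with lucifer yellow on the donor side. Samples analysed by HPLC. Papp = (dQ/dt)/(A·C0) from cumulative sampling. Efflux ratio from B–A and A–B values.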

| SMILES | Papp [×10⁻⁶ cm/s] |
| --- | --- |
| CCN(CC)CC.Nc1ncnc2c1ncn2[C@@H]1O[C@H](CNS(=O)(=O)NC(=O)c2ccccc2O)[C@@H](O)[C@H]1F | 4.2 |

Test system: Caco-2
Test: Apparent permeability from basolateral to apical side in human Caco2 cells after 30 to 120 mins by HPLC method
Assay type: ADME, cell-based
Conditions: not given
Summary of the method: as §2

| SMILES | Papp [×10⁻⁶ cm/s] |
| --- | --- |
| CCN(CC)CC.Nc1ncnc2c1ncn2[C@@H]1O[C@H](CNS(=O)(=O)NC(=O)c2ccccc2O)[C@@H](O)[C@H]1F | 1.34 |

Test system: Caco-2
Test: Efflux ratio in human Caco2 cells after 30 to 120 mins by HPLC method
Assay type: ADME, cell-based
Conditions: not given
Summary of the method: as §2

| SMILES | Ratio |
| --- | --- |
| CCN(CC)CC.Nc1ncnc2c1ncn2[C@@H]1O[C@H](CNS(=O)(=O)NC(=O)c2ccccc2O)[C@@H](O)[C@H]1F | 0.32 |
